The source made the active and inactive calls. The calls are words filed in the database; no cut-off is given here.
What was measured:
[1] = Partition coefficient, log P of the compound; type: physicochemical; details: octanol/water
Outline: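 Shake-flask partition. Compound at 1 mM final in 1-octanol/water with an equal volume of 1-octanol/water added, vortexed 30 min. P is the octanol concentration divided by the aqueous concentration. Three independent experiments in duplicate.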

[2] = Inhibition of p56lck SH2 domain by ELISA; parameters: species or system Homo sapiens
Outline: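 Competitive ELISA. Compound plus GST-p56lck SH2 fusion (100 ng/ml) incubated 1 h at room temperature, in duplicate wells. Bound protein detected with rabbit anti-GST, then HRP anti-rabbit and TMB, acid-stopped, A450. Ac-pYEEIE control peptide; IC50 reported.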

[3] = tested on: Jurkat; test: Inhibition of Jurkat cell activation assessed as blocking of T-cell antigen receptor-induced IL-2 expression at 10 uM by luciferase assay; type: functional; details: Homo sapiens
Outline: (§1)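 Jurkat T cells (2 × 10⁶) transfected with 2 µg IL-2-luciferase reporter by lipofection. Compounds added 2 h before activation and kept present throughout 16 h stimulation with plate-coated anti-CD3 mAb (5 µg/ml, UCHT1) or […] plus ionomycin (0.5 µg/ml). Cells then washed, lysed and read for luciferase by luminometry. Three independent experiments in duplicate. Cyclosporin A positive control.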

[4] = tested on: Jurkat; test: Inhibition of Jurkat cell activation assessed as blocking of T-cell antigen receptor-induced IL-2 expression at 30 uM by luciferase assay; type: functional; details: Homo sapiens; outline: as §1

logP [1] | IC50 [2] | Compound | inhibition at 10 µM [3] | inhibition at 30 µM [4] | Activity [4]
0.758 | 20 µM | O=C(/C=C/c1ccc(O)c(O)c1)N[C@H](Cc1ccc(O)c(O)c1)C(=O)O | 10.3% | – | –
1.5 | 91 µM | CCOC(=O)[C@@H](Cc1ccc(O)c(O)c1)OC(=O)/C=C/c1ccc(O)c(O)c1 [ETHYL ROSMARINATE] | 22.7% | – | –
0.731 | 21 µM | O=C(/C=C/c1ccc(O)c(O)c1)N[C@@H](Cc1ccc(O)c(O)c1)C(=O)O | 11% | – | –
1.68 | > 500 µM | COC(=O)CCCCCNC(=O)[C@@H](Cc1ccc(O)c(O)c1)OC(=O)/C=C/c1ccc(O)c(O)c1 | 29.4% | – | –
1.52 | 145 µM | CCCOC(=O)[C@@H](Cc1ccc(O)c(O)c1)OC(=O)/C=C/c1ccc(O)c(O)c1 | 87.5% | – | –
0.834 | 24 µM | O=C(/C=C/c1ccc(O)c(O)c1)O[C@H](Cc1ccc(O)c(O)c1)C(=O)O [ROSMARINIC ACID] | 40.4% | 50% | –
2 | 127 µM | CC(C)(C)OC(=O)[C@@H](Cc1ccc(O)c(O)c1)OC(=O)/C=C/c1ccc(O)c(O)c1 | 80.7% | – | –
1.83 | 110 µM | CC(C)OC(=O)[C@@H](Cc1ccc(O)c(O)c1)OC(=O)/C=C/c1ccc(O)c(O)c1 | 86.1% | – | –
1.39 | 71 µM | COC(=O)[C@@H](Cc1ccc(O)c(O)c1)NC(=O)/C=C/c1ccc(O)c(O)c1 | 61.6% | – | –
1.48 | 80 µM | COC(=O)[C@@H](Cc1ccc(O)c(O)c1)OC(=O)/C=C/c1ccc(O)c(O)c1 [METHYL ROSMARINATE] | 54.7% | – | Active
0.503 | 15 µM | O=C(CCc1ccc(O)c(O)c1)O[C@H](Cc1ccc(O)c(O)c1)C(=O)O | 7.6% | – | –
1.31 | > 500 µM | COC(=O)[C@@H](Cc1ccc(O)c(O)c1)NC(=O)/C=C/c1ccc(O)c(OC)c1 | 2.2% | – | –

The next lines start with the compound.

Compound | logP [1] | IC50 [2] | inhibition at 10 µM [3] | inhibition at 30 µM [4] | Activity [4]
COC(=O)[C@@H](Cc1ccc(OC)c(OC)c1)NC(=O)/C=C/c1ccc(O)c(O)c1 | 1.53 | > 500 µM | 9.4% | – | –
COC(=O)[C@@H](Cc1ccc(O)c(O)c1)NC(=O)CCc1ccc(O)c(O)c1 | 0.344 | 32 µM | 7.5% | – | –
COC(=O)[C@@H](Cc1ccc(O)c(O)c1)NC(=O)/C=C/c1ccc(OC)c(O)c1 | 1.37 | > 500 µM | 5.4% | – | –
COC(=O)[C@@H](Cc1ccc(O)c(O)c1)NC(=O)c1ccc(O)c(O)c1 | 0.125 | 19 µM | 0.4% | – | –
O=C(CCc1ccc(O)c(O)c1)N[C@H](Cc1ccc(O)c(O)c1)C(=O)O | 0.493 | 13 µM | 0% | – | –
COC(=O)[C@@H](Cc1ccc(O)c(O)c1)NC(=O)Cc1ccc(O)c(O)c1 | 0.138 | 21 µM | 23% | – | –
NC(Cc1ccc(O)c(O)c1)C(=O)O (racemic) | – | > 500 µM | 0.6% | – | –
O=C(O)/C=C/c1ccc(O)c(O)c1 [CAFFEIC ACID] | – | > 500 µM | 2% | – | –
COC(=O)[C@@H](Cc1ccc(O)c(O)c1)NC(=O)/C=C/c1ccc(OC)c(OC)c1 | 1.52 | > 500 µM | 3.5% | – | –

Source: ChEMBL document CHEMBL1139924, “The structure-activity relationship of the series of non-peptide small antagonists for p56lck SH2 domain” (Bioorg Med Chem, 2007)
